Laboratory results published in ChEMBL document CHEMBL5335771, “Thioxanthenone-based derivatives as multitarget therapeutic leads for Alzheimer's disease” (Eur J Med Chem, 2023).
pIC50: −log10 of the molar value.

Key:
[1] = target: T1, Microtubule-associated protein tau (Homo sapiens, UniProt P10636); assay: Inhibition of tau (unknown origin) aggregation expressed in Escherichia coli BL21 (DE3)
Procedure, shortened: (§1)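 E. coli BL21(DE3) carrying pTARA (T7 RNA polymerase under PBAD) and pRKT42 (four-repeat tau) grown at 37 °C in M9 with 0.5% glucose, antibiotics and 250 μM ThS to OD600 0.6. […] ThS fluorescence ex 430/em 485 nm, normalized to tau-expressing cells (100%) and non-expressing cells (0%); OD600 checked for growth.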
Target sequence in this assay (P10636 whole entry): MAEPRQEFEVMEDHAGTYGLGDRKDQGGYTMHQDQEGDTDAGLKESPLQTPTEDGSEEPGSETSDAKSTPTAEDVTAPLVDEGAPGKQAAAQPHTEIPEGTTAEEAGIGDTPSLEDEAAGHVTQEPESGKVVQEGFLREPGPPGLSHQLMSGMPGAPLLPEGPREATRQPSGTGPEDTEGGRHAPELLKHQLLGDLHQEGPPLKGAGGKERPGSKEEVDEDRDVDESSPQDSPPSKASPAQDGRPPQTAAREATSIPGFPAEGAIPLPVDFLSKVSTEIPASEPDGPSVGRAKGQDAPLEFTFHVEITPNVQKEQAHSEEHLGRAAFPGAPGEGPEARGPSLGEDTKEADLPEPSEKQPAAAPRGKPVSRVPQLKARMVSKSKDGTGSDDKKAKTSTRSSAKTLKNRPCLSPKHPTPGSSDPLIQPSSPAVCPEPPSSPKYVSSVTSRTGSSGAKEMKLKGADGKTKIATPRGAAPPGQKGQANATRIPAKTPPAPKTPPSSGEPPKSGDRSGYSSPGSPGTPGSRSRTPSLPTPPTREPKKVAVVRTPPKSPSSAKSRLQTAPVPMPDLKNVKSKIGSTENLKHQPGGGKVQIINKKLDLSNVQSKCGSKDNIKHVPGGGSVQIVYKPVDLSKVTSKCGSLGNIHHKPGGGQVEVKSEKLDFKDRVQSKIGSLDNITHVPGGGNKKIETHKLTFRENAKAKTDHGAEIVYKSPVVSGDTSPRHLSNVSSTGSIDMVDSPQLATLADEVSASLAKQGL

[2] = target: Amyloid-beta precursor protein (Homo sapiens, UniProt P05067); assay: Inhibition of amyloid beta 40 peptide (unknown origin) aggregation incubated for 2 hr by ThT fluorescence based spectrofluorimetric analysis
Procedure, shortened: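 Aβ40 peptide aggregation enhanced with 2% HFIP; thioflavin T fluorescence read-out; run in triplicate.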

[3] = target: T1, Microtubule-associated protein tau; assay: Inhibition of PHF6 peptide (unknown origin) aggregation at 10 uM measured after 3 hrs by thioflavin T fluorescence based fluorimetric analysis relative to control
Target sequence in this assay (P10636 whole entry, looked up): as the sequence (P10636 whole entry) above

[4] = target: T1, Microtubule-associated protein tau; assay: Inhibition of tau (unknown origin) aggregation expressed in Escherichia coli BL21 (DE3) at 10 uM relative to control; procedure, shortened: as §1
Target sequence in this assay (P10636 whole entry): as above

Acetylcholinesterase [5] = target: Acetylcholinesterase (Electrophorus electricus, UniProt O42275); assay: Inhibition of electric eel AChE using acetylthiocholine iodide as substrate preincubated for 20 mins followed by substrate addition by DTNB reagent based Ellman's method
Cholinesterase [6] = target: Cholinesterase (Homo sapiens, UniProt P06276); assay: Inhibition of human recombinant BChE using acetylthiocholine iodide as substrate preincubated for 20 mins followed by substrate addition by DTNB reagent based Ellman's method
Procedure, shortened: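 Human BChE was assayed by the Ellman spectrophotometric method. IC50 values are means of three independent experiments, each run in triplicate.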

Cholinesterase [7] = target: Cholinesterase (Equus caballus, UniProt P81908); assay: Inhibition of equine serum BChE using butyrylthiocholine iodide as substrate preincubated for 20 mins followed by substrate addition by DTNB reagent based Ellman's method; assay type: cell-free
Acetylcholinesterase [8] = target: Acetylcholinesterase (Homo sapiens, UniProt P22303); assay: Inhibition of human recombinant AChE using acetylthiocholine iodide as substrate preincubated for 20 mins followed by substrate addition by DTNB reagent based Ellman's method
Acetylcholinesterase (Homo sapiens, UniProt P22303), sequence (P22303 whole entry): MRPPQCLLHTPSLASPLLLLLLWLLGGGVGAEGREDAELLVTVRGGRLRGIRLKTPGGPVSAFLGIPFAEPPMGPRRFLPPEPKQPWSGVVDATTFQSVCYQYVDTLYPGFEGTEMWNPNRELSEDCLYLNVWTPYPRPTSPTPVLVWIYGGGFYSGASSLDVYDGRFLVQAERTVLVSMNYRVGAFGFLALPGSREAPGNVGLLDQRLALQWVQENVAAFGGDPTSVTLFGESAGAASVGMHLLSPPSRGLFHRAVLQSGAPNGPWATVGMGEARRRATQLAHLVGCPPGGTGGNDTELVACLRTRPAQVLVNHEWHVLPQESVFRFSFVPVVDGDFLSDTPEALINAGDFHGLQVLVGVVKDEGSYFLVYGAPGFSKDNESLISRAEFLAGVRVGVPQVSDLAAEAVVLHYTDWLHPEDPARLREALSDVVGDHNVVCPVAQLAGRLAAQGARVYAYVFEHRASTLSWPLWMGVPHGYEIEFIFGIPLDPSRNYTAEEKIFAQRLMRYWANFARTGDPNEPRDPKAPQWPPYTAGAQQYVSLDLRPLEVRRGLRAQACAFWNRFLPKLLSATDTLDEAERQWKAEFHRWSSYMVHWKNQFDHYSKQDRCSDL

Cholinesterase (Equus caballus, UniProt P81908), sequence (P81908 whole entry): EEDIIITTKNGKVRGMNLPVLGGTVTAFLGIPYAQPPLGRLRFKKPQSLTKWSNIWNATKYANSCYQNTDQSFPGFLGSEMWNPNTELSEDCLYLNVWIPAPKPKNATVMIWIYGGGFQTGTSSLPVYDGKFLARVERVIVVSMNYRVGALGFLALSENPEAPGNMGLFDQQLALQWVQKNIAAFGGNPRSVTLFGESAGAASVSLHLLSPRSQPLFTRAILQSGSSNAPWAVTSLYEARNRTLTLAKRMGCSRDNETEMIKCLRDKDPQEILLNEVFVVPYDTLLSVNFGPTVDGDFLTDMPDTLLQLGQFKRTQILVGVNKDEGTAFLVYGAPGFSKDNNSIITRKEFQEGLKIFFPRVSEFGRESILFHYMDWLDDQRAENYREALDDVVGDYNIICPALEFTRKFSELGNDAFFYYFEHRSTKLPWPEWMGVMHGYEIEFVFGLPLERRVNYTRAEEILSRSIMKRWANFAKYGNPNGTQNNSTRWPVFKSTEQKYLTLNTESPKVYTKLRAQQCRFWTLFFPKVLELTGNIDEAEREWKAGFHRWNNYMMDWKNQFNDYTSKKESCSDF
Cholinesterase (Homo sapiens, UniProt P06276), sequence (P06276 whole entry): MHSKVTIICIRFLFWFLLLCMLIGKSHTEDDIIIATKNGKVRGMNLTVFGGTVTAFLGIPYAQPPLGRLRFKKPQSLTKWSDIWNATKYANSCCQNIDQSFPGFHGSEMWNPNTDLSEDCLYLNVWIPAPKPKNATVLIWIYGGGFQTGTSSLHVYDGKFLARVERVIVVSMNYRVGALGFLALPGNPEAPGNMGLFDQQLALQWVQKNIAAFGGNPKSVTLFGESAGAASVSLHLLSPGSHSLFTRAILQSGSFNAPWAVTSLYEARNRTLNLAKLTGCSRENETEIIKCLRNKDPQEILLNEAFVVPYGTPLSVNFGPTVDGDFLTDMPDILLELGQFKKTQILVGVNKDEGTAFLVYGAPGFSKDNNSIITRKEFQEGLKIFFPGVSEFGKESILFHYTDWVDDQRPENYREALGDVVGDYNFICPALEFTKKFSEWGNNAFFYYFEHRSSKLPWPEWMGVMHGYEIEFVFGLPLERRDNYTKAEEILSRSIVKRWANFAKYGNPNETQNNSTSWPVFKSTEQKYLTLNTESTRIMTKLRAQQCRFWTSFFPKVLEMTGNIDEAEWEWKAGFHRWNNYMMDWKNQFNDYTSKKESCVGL
Acetylcholinesterase (Electrophorus electricus, UniProt O42275), sequence (O42275 whole entry): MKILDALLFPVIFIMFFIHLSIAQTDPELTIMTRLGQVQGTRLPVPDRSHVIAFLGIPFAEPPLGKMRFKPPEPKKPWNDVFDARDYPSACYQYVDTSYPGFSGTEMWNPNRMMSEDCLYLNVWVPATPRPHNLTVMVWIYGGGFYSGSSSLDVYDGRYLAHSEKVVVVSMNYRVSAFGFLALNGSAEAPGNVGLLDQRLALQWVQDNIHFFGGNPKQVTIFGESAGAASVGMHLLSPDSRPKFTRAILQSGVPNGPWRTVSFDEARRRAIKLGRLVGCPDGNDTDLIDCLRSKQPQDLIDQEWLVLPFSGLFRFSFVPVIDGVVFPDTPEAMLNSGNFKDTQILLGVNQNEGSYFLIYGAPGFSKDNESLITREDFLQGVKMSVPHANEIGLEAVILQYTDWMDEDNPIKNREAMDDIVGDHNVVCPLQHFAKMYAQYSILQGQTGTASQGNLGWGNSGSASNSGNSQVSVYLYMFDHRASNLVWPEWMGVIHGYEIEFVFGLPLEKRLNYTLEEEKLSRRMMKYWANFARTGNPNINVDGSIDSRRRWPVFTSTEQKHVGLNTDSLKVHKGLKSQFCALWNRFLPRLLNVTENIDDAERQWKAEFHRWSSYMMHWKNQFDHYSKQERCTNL
Amyloid-beta precursor protein, sequence (P05067 whole entry): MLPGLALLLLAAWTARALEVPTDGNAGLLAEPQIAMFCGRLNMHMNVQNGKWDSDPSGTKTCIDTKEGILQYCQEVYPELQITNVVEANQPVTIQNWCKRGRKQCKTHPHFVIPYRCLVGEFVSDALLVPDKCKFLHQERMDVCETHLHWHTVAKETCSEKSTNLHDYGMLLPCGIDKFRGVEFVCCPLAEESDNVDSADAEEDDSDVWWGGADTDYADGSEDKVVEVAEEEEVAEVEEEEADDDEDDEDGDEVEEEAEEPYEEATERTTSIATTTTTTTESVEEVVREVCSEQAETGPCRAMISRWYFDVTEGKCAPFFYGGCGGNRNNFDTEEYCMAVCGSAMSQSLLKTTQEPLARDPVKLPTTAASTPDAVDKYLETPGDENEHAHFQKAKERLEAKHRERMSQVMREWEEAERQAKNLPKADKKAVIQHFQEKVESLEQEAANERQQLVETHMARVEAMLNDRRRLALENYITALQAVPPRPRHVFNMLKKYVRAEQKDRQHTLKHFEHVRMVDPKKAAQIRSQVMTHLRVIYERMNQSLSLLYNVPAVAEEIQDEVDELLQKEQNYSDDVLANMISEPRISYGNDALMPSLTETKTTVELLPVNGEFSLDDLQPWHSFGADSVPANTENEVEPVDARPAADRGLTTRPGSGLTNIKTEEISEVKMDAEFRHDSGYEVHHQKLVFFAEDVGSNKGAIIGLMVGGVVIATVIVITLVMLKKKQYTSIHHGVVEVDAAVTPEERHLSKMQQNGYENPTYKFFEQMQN

| pIC50 [2] | inhibition [3] [%] | inhibition [4] [%] | Structure (SMILES) | pIC50 [1] | pIC50 (Acetylcholinesterase [5]) | pIC50 (Cholinesterase [6]) | pIC50 (Cholinesterase [7]) | pIC50 (Acetylcholinesterase [8]) |
| --- | --- | --- | --- | --- | --- | --- | --- | --- |
| 4.85 | – | – | Nc1ccc(NC[C@@H]2CCCN3CCCC[C@H]23)c2c(=O)c3ccccc3sc12 | 5.07 | – | – | – | – |
| 4.68 | > 80 | 24 | CCN(CC)CCCNc1ccc(N)c2sc3ccc(OC)cc3c(=O)c12 | – | – | – | – | – |
| 5.54 | > 80 | – | Cc1ccc(NCCC[C@@H]2CCCN3CCCC[C@H]23)c2c(=O)c3cc(O)ccc3sc12 | 5.14 | – | – | – | – |
| 4.77 | – | – | CCN(CC)CCCNc1ccc([N+](=O)[O-])c2sc3ccc(OC)cc3c(=O)c12 | 5.32 | – | – | – | – |
| 5.23 | – | – | Cc1ccc(NC[C@@H]2CCCN3CCCC[C@H]23)c2c(=O)c3cc(O)ccc3sc12 | 5.04 | – | – | – | – |
| 5.37 | – | 26 | Cc1ccc(NCCC[C@@H]2CCCN3CCCC[C@H]23)c2c(=O)c3ccccc3sc12 | – | – | – | – | – |
| 4.70 | – | – | O=c1c2ccccc2sc2c([N+](=O)[O-])ccc(NC[C@@H]3CCCN4CCCC[C@H]34)c12 | 4.82 | – | – | – | – |
| 4.21 | – | – | CCCN(SC[C@H]1CCCN2CCCC[C@H]12)C1=C(Cl)C(=O)c2ccccc2C1=O | – | – | – | – | – |
| 5.89 | – | 26 | Nc1ccc(NCCC[C@@H]2CCCN3CCCC[C@H]23)c2c(=O)c3ccccc3sc12 | – | – | – | – | – |
| 4.96 | – | 32 | COc1ccc2sc3c([N+](=O)[O-])ccc(NC[C@@H]4CCCN5CCCC[C@H]45)c3c(=O)c2c1 | – | – | – | – | – |
| 5.37 | – | – | COc1ccc2sc3c(C)ccc(NC[C@@H]4CCCN5CCCC[C@H]45)c3c(=O)c2c1 | 5.26 | – | – | – | – |
| 4.32 | – | 35 | Cc1ccc(NC[C@@H]2CCCN3CCCC[C@H]23)c2c(=O)c3ccccc3oc12 | – | – | – | – | – |

| Structure (SMILES) | pIC50 [2] | inhibition [3] [%] | inhibition [4] [%] | pIC50 [1] | pIC50 (Acetylcholinesterase [5]) | pIC50 (Cholinesterase [6]) | pIC50 (Cholinesterase [7]) | pIC50 (Acetylcholinesterase [8]) |
| --- | --- | --- | --- | --- | --- | --- | --- | --- |
| COc1ccc2sc3c(N)ccc(NCC[C@@H]4CCCN5CCCC[C@H]45)c3c(=O)c2c1 | 4.89 | – | 33 | – | 5.72 | 6.00 | 6.82 | 5.62 |
| Cc1ccc(NCC[C@@H]2CCCN3CCCC[C@H]23)c2c(=O)c3cc(O)ccc3sc12 | 5.62 | – | – | 5.05 | 5.49 | 6.05 | 6.80 | 5.37 |
| COc1ccc2sc3c(C)ccc(NCC[C@@H]4CCCN5CCCC[C@H]45)c3c(=O)c2c1 | 5.62 | – | – | 4.85 | 5.29 | 6.15 | 6.85 | 5.44 |
| Cc1ccc(NCCC[C@@H]2CCCN3CCCC[C@H]23)c2c(=O)c3ccccc3oc12 | 4.89 | – | – | 4.64 | 6.85 | 6.52 | 6.43 | 5.06 |
| COc1ccc2sc3c([N+](=O)[O-])ccc(NCCC[C@@H]4CCCN5CCCC[C@H]45)c3c(=O)c2c1 | 5.10 | – | – | 5.52 | 6.92 | 5.14 | 5.70 | 5.76 |
| Cc1ccc(NCCCSC[C@@H]2CCCN3CCCC[C@H]23)c2c(=O)c3ccccc3sc12 | 5.37 | – | – | 4.70 | 6.74 | 8.15 | 7.06 | 5.11 |
| COc1ccc2sc3c([N+](=O)[O-])ccc(NCC[C@@H]4CCCN5CCCC[C@H]45)c3c(=O)c2c1 | 5.04 | – | – | 5.16 | 5.64 | 5.74 | 6.82 | 5.32 |
